# In the library only some 4% were active in any assay of this set; here they are far more common.
# SIRT5 block = blocks human SIRT5 desuccinylation of peptide | AID 652115 | 330,000 tested, 1.1% active | Purified SirT5, succinyl-peptide AMC, trypsin-coupled fluorescence | inhibition, % at 15 µM; in the data active = inhibition above about 15%; inconclusive = no clear call, values can overlap the other calls
# Target sequence (Q9NXA8 whole entry, looked up): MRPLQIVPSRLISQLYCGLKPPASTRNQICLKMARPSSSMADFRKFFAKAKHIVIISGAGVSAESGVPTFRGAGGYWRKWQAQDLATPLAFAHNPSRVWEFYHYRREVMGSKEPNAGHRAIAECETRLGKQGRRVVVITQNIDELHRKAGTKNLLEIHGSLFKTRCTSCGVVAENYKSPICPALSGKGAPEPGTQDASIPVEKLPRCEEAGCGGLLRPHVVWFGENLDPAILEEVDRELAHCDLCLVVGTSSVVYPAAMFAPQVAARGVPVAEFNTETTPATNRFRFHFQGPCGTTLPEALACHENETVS
# Statin myotox sup = suppression of simvastatin myotoxicity; C2C12 myotubes + simvastatin, ATP luminescence, 48 h; scaled: DMSO 0, geranylgeraniol control 100; rescue of ATP level, % at 7.49 µM; 330,000 tested, 0.78% active;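 active = mean ATP rescue above about 67%, or every replicate alone reaching that limit, limit read from the data, passing the limit was not always enough; inconclusive = no clear call, values can overlap the other calls; inactive = mean under the limit and some replicate under it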;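 note: myotubes were challenged with 10 µM simvastatin during compound exposure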
# FN deposition inh = fibronectin deposition inhibition | AH1F fibroblasts, Alexa488-fibronectin deposition fluorescence, overnight | inhibition, % at 12.6 µM | 350,000 tested, 0.086% active | AID 743247;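 active = mean inhibition across replicates of 30% or more, regardless of how many single replicates reach that level; inconclusive = mean under 30% yet at least half of replicates reach 30%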;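 note: positive control wells lacked labelled fibronectin entirely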
#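 Material: AH1F fibroblast monolayer depositing Alexa488-labelled fibronectin into matrix / Amount: 10000 AH1F cells per well / Signal: fluorescence 485/525 nm / Medium: DMEM, 2% serum / Compound: single dose, pinned / Incubation: 1 h cell adhesion before compound, then overnight fibronectin incubation / Reagent: Alexa488-FN, 24 nM final / Read-out: inhibition of fibronectin deposition signal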
# FGF22 binding = binders of recombinant human FGF22 by thermal shift. Q9HCT0. SYPRO orange fluorescence; percent of sucrose octasulfate shift, DMSO zero. activity (Tm shift, normalised), % at 9.99 µM. 340,000 tested, 1.5% active. AID 651658;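 active = mean Tm shift, scaled 0 neutral to 100 positive control, at about 1.3% or above, every replicate too, limit read from the data; inconclusive = no clear call, values can overlap the other calls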
# Target sequence (Q9HCT0 whole entry, looked up): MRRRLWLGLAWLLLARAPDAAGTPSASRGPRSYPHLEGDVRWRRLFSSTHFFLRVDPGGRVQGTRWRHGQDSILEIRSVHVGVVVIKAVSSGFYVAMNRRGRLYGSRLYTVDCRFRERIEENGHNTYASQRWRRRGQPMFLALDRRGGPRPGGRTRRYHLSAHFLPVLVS
# rRNA inh HTS = inhibitors of bacterial rRNA selective over humanized ribosomes | GFP signal change (wild-type ribosome), % (test concentration not listed) | E. coli WT GFP vs humanized-ribosome RFP mutants, fluorescence, 24 h; hits give low values; DMSO median 0, no signal -100 | 350,000 tested, 1.6% active | AID 720706;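 active = significant combined selectivity score with lowered wild-type GFP, culture density cut under 30%, mutant RFP and density less affected; inactive = any of these conditions unmet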
# E-sel inducer = induces E-selectin expression in human endothelial cells; 260,000 tested, 0.37% active; HUVEC E-selectin immunofluorescence imaging; normalized: neutral wells 0, TNF-alpha wells 100; P16581; activation, % at 7.58 µM;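 active = mean E-selectin-positive cell signal at least 10% of the positive control, reached in at least 60% of replicates, without over 20% cell loss; inconclusive = no rule given, readout overlaps actives, possibly toxicity-flagged; inactive = the rest, including those meeting only one limit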
#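 assay system = HUVEC, human umbilical vein endothelial cells | input = 3,000 HUVEC seeded per well | medium = EGM-2 growth medium on 0.1% gelatin-coated wells | dosing = one compound dose added by pin transfer | signal = immunofluorescence imaging | read-out basis = % PE-positive cells | control set = TNF-alpha, DMSO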
# AID977621 = wild-type E. coli growth inhibition versus H69 humanized strain – H69 mutant RFP, wild-type GFP, cherry-pick, dose response. shares compounds with rRNA inh HTS. activity change, negative = inhibition at 50 µM. fluorescence, 24 h. 1,900 tested, under 10 active;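 active = Wild-type ribosome reporter drop at least double the humanized mutant ribosome reporter drop, growth loss under a set limit; inconclusive = no clear call, values can overlap the other calls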;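 note: wild-type GFP and H69 mutant RFP strains grown together 50/50 in each well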
# AID977628 = E. coli growth inhibition, wild-type GFP versus h24 humanized RFP strain, dose response, h24 mutant RFP vs wild-type GFP, cherry-pick | E. coli WT GFP strain growth, fluorescence, 24 h | AID 977628 | shares compounds with rRNA inh HTS | activity change, negative = inhibition at 50 µM | 1,900 tested, under 10 active;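 active = compound lowering the normal-ribosome reporter at least twice as much as the humanized-ribosome reporter, growth loss under a set limit; inconclusive = no clear call, values can overlap the other calls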;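 note: wild-type GFP and h24 humanized RFP strains co-cultured 1 to 1 per well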
# * = called active by the depositor; u = inconclusive; x = no result shown.
SMILES,SIRT5 block,Statin myotox sup,FN deposition inh,FGF22 binding,rRNA inh HTS,E-sel inducer,AID977621,AID977628
C[C@@H]1CCCCO[C@H](CN(C)C)[C@@H](C)CN([C@H](C)CO)C(=O)c2cc(NC(=O)Cc3ccccc3)ccc2O1,x,-1,x,x,2,0,x,x
C[C@@H]1CCCCO[C@H](CN(C)S(C)(=O)=O)[C@H](C)CN([C@@H](C)CO)C(=O)c2cc(NC(=O)Nc3cccc4ccccc34)ccc2O1,-4,x,x,0,-5,0,x,x
Cc1ccccc1-c1ccc([C@@H]2[C@H](CO)N3C(=O)CN(C(=O)c4cccnc4)C[C@@H]23)cc1,x,x,x,x,-1,x,x,x
O=C(C[C@@H]1C=C[C@@H](NC(=O)c2ccc(F)cc2)[C@H](CO)O1)NCCc1ccncc1,3,1,6,0,3,0,x,x
COc1ccc(OCC(O)CNS(=O)(=O)c2cccc(Cl)c2)cc1 (stereo not given),-4,10,11,1,-21*,x,-3.7,-4.2
COc1cc(-c2ccc(N3C(c4ccsc4)=Cc4ccc(F)cc4C3c3c[nH]c4ccc(C#N)cc34)cc2)cc(OC)c1OC (stereo not given),3,x,5,0,-25*,0,-5.6,-2.1
Cc1noc(C)c1NC(=O)Nc1ccc2c(c1)C(=O)N([C@@H](C)CO)C[C@@H](C)[C@H](CN(C)C(=O)Nc1ccc3c(c1)OCO3)OCCCC[C@@H](C)O2,-2,x,-12,0,1,0,u,13
C[C@@H]1CCCCO[C@H](CN(C)C)[C@H](C)CN([C@H](C)CO)C(=O)c2cc(NC(=O)Nc3cccc4ccccc34)ccc2O1,-2,-349,x,-1,-1,0,-24,x
O=C1OCCC1Sc1nc2ccccc2c(=O)n1Cc1ccccc1 (stereo not given),-3,x,x,0,-21*,x,x,-15
COc1ccc(C(=O)COc2ccc(F)cc2)c(O)c1,-1,-22,4,0,-21*,2,0.44,-8.9
Cc1cc(C)n2nc(C(=O)Nc3cccc(S(=O)(=O)N(C)c4ccccc4)c3)nc2n1,-4,5,6,1,-26*,2,-15,x
O=C(NCc1cccnc1)C1CCN(S(=O)(=O)c2cc([N+](=O)[O-])ccc2Cl)CC1,x,-2,x,0,-3.1*,x,-8.1,-13
O=C(OCC1COc2ccccc2O1)c1ccccc1F (stereo not given),1,-11,x,0,-20*,x,-0.3,-2.7
CC1CN(CC(=O)Nc2nc3ccccc3s2)CC(C)O1 (stereo not given),x,1,-4,0,-15*,x,5.1,u
Cc1cc(C)c(OCCN(C)Cc2ccccc2)c(Br)c1,-2,x,-5,0,-23*,-2,4.1,-8.3
COc1ccc(CC(=O)O/N=C(\N)c2ccc(Br)cc2)cc1OC,1,1,-12,0,-17,-1,x,x
CN(C(=O)c1ccc(F)cc1)c1ccc(OCC(=O)Nc2ccccc2C(=O)O)cc1,x,1,-1,0,-14*,0,-0.79,u
O=C(O)c1ccccc1NS(=O)(=O)c1cccc(NS(=O)(=O)c2cc(Br)ccc2Br)c1,5,-2,0,x,8,x,x,x
CO[C@H]1CN(C)C(=O)c2ccc(NC(C)=O)cc2OC[C@@H](C)N(C(=O)c2ccccc2F)C[C@H]1C,x,-3,7,x,0,0,x,x
CS(=O)(=O)N1[C@H](CO)[C@H](c2ccccc2)C12CN(C(=O)c1ccccc1F)C2,-4,x,-1,0,-1,0,x,x
O=S(=O)(NCc1cc(-c2ccccc2)no1)c1ccccc1Cl,-2,x,-15,0,-21*,x,-1.6,1
CSc1nc(SCCN(C)C)c2c3c(sc2n1)COC(C)(C)C3,-3,x,-2,0,-23*,x,x,2.5
COC(=O)c1cc2c(c3c4cc(OC)ccc4n(C(=O)c4ccccc4)c13)C(=O)N(Cc1ccco1)C2,x,x,0,0,-14*,1,0.15,-7.4
CCOC(=O)c1ccc(NC(=O)NC2CC3CCC(C2)N3C(=S)NC)cc1 (stereo not given),-4,-7,-7,0,3,2,x,x
Cc1ccc2c(c1)/C(=N/OS(=O)(=O)c1ccccc1)CCS2,x,x,8,x,x,x,x,x
SMILES,SIRT5 block,Statin myotox sup,FN deposition inh,FGF22 binding,rRNA inh HTS,E-sel inducer,AID977621,AID977628
C[C@@H]1CCCCO[C@@H](CN(C)C)[C@H](C)CN([C@@H](C)CO)C(=O)c2cc(NC(=O)Nc3cccc4ccccc34)ccc2O1,0,36,x,0,3,0,-5.2,6.2
O=C(Nc1ccc2c(c1)OCCO2)c1cc(-c2ccccc2)nc2ccccc12,x,-1,7,x,x,x,x,x
O=C(Nc1ccccc1)Nc1ccc(S(=O)(=O)N2CCCCC2)cc1,x,-27,x,x,x,x,x,x
Cc1noc(C)c1NC(=O)Nc1ccc2c(c1)C(=O)N([C@@H](C)CO)C[C@H](C)[C@H](CN(C)C(=O)Nc1ccc3c(c1)OCO3)OCCCC[C@H](C)O2,2,x,1,0,2,0,x,u
CCC(=O)N(C)C[C@@H]1Oc2cc(C#CC3CC3)ccc2S(=O)(=O)N([C@@H](C)CO)C[C@H]1C,-1,16,x,0,-12,1,x,x
Cn1cc([N+](=O)[O-])c(C(=O)Nc2ccc(-c3nc4ccccc4[nH]3)cc2)n1,-8,x,10,0,-26*,x,-29,u
NC(=O)c1sc2nnc(-c3ccccc3)c(-c3ccccc3)c2c1N,0,-12,1,0,-29*,0,x,-8.1
Cc1ccsc1C(=O)OCC(=O)N1CCc2ccccc2C1,6,21,7,41,-22*,-1,-8.9,x
O=C1OC(c2ccc(Cl)cc2)=C/C1=C/c1cccnc1,0,4,0,0,16,0,x,x
O=C(C[C@H]1C[C@@H]2c3cc(NS(=O)(=O)c4ccccc4)ccc3O[C@@H]2[C@H](CO)O1)N1CCCCC1,0,4,-1,0,1,0,x,x
CCCNC(=O)[C@H]1[C@H](CO)[C@H]2Cn3c(ccc(-c4ccncc4)c3=O)[C@@H]1N2C(=O)CC1CC1,-66,9,x,0,1,-1,x,x
CCOC(=O)c1c(C)nsc1NCc1ccccc1,1,x,14,0,-29*,x,-24,x
C[C@@H]1CCCCO[C@H](CN(C)C)[C@@H](C)CN([C@H](C)CO)C(=O)c2cc(NC(=O)Nc3cccc4ccccc34)ccc2O1,-3,40,x,0,2,0,5.2,u
COCC(=O)N1[C@@H]2c3ccc(C4=CCCC4)c(=O)n3C[C@@H]2[C@@H](CO)[C@@H]1C(=O)N1CCN(C)CC1,-8,x,x,x,6,0,x,x
Cc1ccc(C)c(-n2nnnc2SCC(=O)c2ccc3c(c2)NC(=O)CO3)c1,x,-36,3,x,x,x,x,x
Cc1nn(-c2ccc(N3CCCCC3)nn2)c(C)c1CCC(=O)Nc1ccc(F)cc1,-2,-6,-8,0,-28*,x,-17,u
CC(C)Cn1c(=O)c2ccccc2c2ccccc2c1=O,-3,5,x,0,-28*,x,-5.1,x
CC(=O)Oc1ccc(N(c2ccccc2)S(=O)(=O)c2ccc(C)cc2)cc1,-4,7,-5,0,-24*,0,x,-5

# Assay outcomes: PubChem BioAssay, Broad Institute
